Env fusion inh – HIV envelope-mediated fusion inhibition | hit rate 1.1% among 360,000 | inhibition, % at 12.3 µM | HeLa-JRFL Env/CEM21 cell fusion, luciferase;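 active means mean replicate inhibition score of at least 50 and every replicate individually at or above 50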;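 further: 0% = plate neutral controls and 100% = maraviroc near 300 nM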
Rtt109 HAT inh – blocks Candida albicans Rtt109/Vps75 acetyltransferase activity. inhibition, % at 34.9 µM. hit rate 0.16% among 330,000. Q5AAJ8. purified Rtt109/Vps75, ThioGlo CoA-SH fluorescence, 4 h;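 active means inhibition of at least 50% in every replicate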
Target sequence (Q5AAJ8 whole entry, looked up): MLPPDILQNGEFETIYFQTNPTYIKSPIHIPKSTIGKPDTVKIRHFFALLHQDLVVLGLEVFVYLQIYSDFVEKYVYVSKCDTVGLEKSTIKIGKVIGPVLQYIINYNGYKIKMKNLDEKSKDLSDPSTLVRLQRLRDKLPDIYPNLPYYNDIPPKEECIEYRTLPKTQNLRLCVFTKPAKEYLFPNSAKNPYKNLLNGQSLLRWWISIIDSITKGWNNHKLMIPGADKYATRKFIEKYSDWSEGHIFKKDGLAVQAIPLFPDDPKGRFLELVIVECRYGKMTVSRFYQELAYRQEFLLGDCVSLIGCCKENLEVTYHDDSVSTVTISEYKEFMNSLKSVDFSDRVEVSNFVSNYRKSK
GSIS activator – GLuc luminescence reporter in INS-1E cells, primary screen for activators of glucose-dependent secretion of insulin; INS-1E GLuc reporter insulin secretion, 2-3 h; activation, % at 16.6 µM; AID 743287; hit rate 0.61% among 370,000;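 active means lowest replicate activation of at least 40%, so every replicate reaches that level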;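 further: 0% = median of neutral control wells and 100% = median of IBMX positive control wells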
miR122 inh – blocks miR-122 activity in Huh7 sensor cells; hit rate 0.3% among 340,000; activation (reporter increase), % at 12.5 µM; Huh7 miR-122 Renilla luciferase sensor, 48 h; neutral wells = 0, positive control = 100; AID 602342;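 active means mean replicate activation score at least 90 and every replicate individually at or above 90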;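 further: higher luciferase means less miR-122 activity so hits act as miR-122 inhibitors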
dFosB act – enhances mouse delta FosB homodimer DNA binding; AID 493131; activation, % at 25 µM; P13346; purified delta FosB, TAMRA-CDK5 oligo fluorescence polarization; percent of positive-control signal above neutral wells; hit rate 0.99% among 340,000;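 active means mean activation above about 17%, with every replicate also reaching it, limit read from the data, passing the limit was not always enough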
Cneo AK release – Cryptococcus neoformans lysis via adenylate kinase release. C. neoformans lysis, adenylate kinase release luminescence, 4 h; normalised: neutral wells 0, clomiphene wells 100. lysis activity, % at 15 µM. hit rate 0.2% among 360,000;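 active means mean lysis activity across replicates of at least 80%, whatever share of replicates individually reach that level; inactive means mean lysis activity below 80%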
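Test system: log-phase Cryptococcus neoformans yeast cells; Quantity: yeast cell density of 5 × 10^6 cells/mL; Buffer or medium: YPD; Doses: single compound concentration per well; Timing: 4 h at 37 °C static, read 1 h later; Measured by: AK luminescence; Read-out basis: lysis from increased AK signal; Control set: Clomiphene as positive control.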
* = called active by the depositor; [ ] = remark or other dose. Sampled rows, rich in hits. Any-hit rate of the full collection: about 2.4%.

Screening CCOc1cc(C2C3=C(CCCC3=O)OC3=C2C(=O)CCC3)cc([N+](=O)[O-])c1O returned Env fusion inh -7, Rtt109 HAT inh -7, GSIS activator 58*, miR122 inh 6 and dFosB act -6.
OCCCN=c1cc(-c2ccccc2)oc2ccc(Cl)cc12 was read as Rtt109 HAT inh -6, miR122 inh 8 and dFosB act 10.
CCOC(=O)c1nc(NCc2cccnc2)c2ccccc2n1 was read as Env fusion inh -12, Rtt109 HAT inh 7, GSIS activator 46*, miR122 inh -1, dFosB act -9 and Cneo AK release 0.
For COc1ccc(-c2nc(-c3ccc(NC(=O)c4ccc(Br)o4)cc3)no2)cc1OC the results were Rtt109 HAT inh 7, miR122 inh 1 and dFosB act 12.
Screening O=C(CSc1nnc2n1CCCCC2)NCc1ccccc1 returned Env fusion inh 58*, miR122 inh 2 and Cneo AK release 3.
C[C@@H]1CN([C@H](C)CO)C(=O)c2cccc(NC(=O)C3CCCCC3)c2O[C@@H]1CN(C)Cc1ccccc1 was read as Env fusion inh -1[16.7 µM], GSIS activator 0, miR122 inh 4[16.7 µM] and Cneo AK release -4.
For CCS(=O)(=O)NCC[C@@H]1CC[C@@H](NC(=O)C2CCC2)[C@@H](CO)O1 the results were Env fusion inh -5[16.7 µM], GSIS activator 12 and Cneo AK release -2.
O=C(C[C@H]1C[C@@H]2c3cc(NC(=O)Nc4ccccc4)ccc3O[C@@H]2[C@H](CO)O1)NCC1CC1 was read as GSIS activator -2, miR122 inh -2[16.7 µM] and Cneo AK release 0.
Screening COc1ccc(NC(=O)C2C3C=CC4(O3)C2C(=O)N(CCN2CCCCC2C)C4C(=O)NC2CCCC(C)C2C)cc1 (stereo not given) returned Env fusion inh 3, Rtt109 HAT inh 9, GSIS activator 92*, miR122 inh -4, dFosB act -3 and Cneo AK release 1.
`Cc1ccc(CNC(=O)CSc2nnc3n2CCCCC3)cc1` gave Rtt109 HAT inh 4, GSIS activator 0, miR122 inh 7, dFosB act -4 and Cneo AK release -2.
`COCC(=O)OCC(=O)Nc1cc(C)c(C)cc1[N+](=O)[O-]` gave Env fusion inh 0, Rtt109 HAT inh 50*, GSIS activator 7 and dFosB act -2.
Screening COc1ccc(-c2ccc(C3[C@H]4CNC[C@@H]3N4C(=O)Nc3ccc4c(c3)OCO4)cc2)cc1 (stereo not given in full) returned GSIS activator -5.
`O=C(CSc1nc2ccccc2c(=O)n1CC1CCCO1)NCc1ccccc1` (stereo not given) gave Env fusion inh 7, Rtt109 HAT inh -3, GSIS activator 143*, miR122 inh 5, dFosB act -14 and Cneo AK release -6.
For Cc1cc(N2CCN(Cc3ccccc3)CC2)n2nc(C)c(-c3ccccc3)c2n1 the results were Env fusion inh 63*, Rtt109 HAT inh 10, miR122 inh -5, dFosB act 4 and Cneo AK release 20.
For Cc1noc(C)c1S(=O)(=O)Nc1ccc2c(c1)C(=O)N([C@H](C)CO)C[C@@H](C)[C@@H](CN(C)C(=O)NC1CCCCC1)OCCCC[C@@H](C)O2 the results were Env fusion inh -83[16.7 µM], GSIS activator -20, miR122 inh -4[16.7 µM] and Cneo AK release 2.
Screening Nc1ncnc2c1ncn2C1O[C@H](CO)[C@@H](O)[C@@H]1O (stereo not given in full) returned Env fusion inh -2, Rtt109 HAT inh -7, GSIS activator 0, miR122 inh -10, dFosB act -6 and Cneo AK release 0.
`COc1ccc(S(=O)(=O)N2c3cc(C)ccc3OCC2C(C)(C)C)cc1` (stereo not given) gave Env fusion inh -37, Rtt109 HAT inh 3, GSIS activator -24, miR122 inh 151*, dFosB act -7 and Cneo AK release -1.
Screening CC(=O)Nc1ccc(S(=O)(=O)NC2=NCN(c3ccc([N+](=O)[O-])cc3)CN2)cc1 returned Env fusion inh -12, Rtt109 HAT inh -1, GSIS activator 19, dFosB act 24* and Cneo AK release -4.
Screening C[C@H]1CCCCO[C@H](CN(C)Cc2ccc(C(F)(F)F)cc2)[C@@H](C)CN([C@@H](C)CO)C(=O)c2cc(NC(=O)NC3CCCCC3)ccc2O1 returned Env fusion inh 66*[16.7 µM], GSIS activator -19, miR122 inh -11[16.7 µM] and Cneo AK release 1.
`Cc1ccc(-c2ccc3c(c2)O[C@H](CN(C)Cc2ccncc2)[C@H](C)CN([C@H](C)CO)S3(=O)=O)cc1` gave Env fusion inh 20[16.7 µM], GSIS activator -3, miR122 inh -16[16.7 µM] and Cneo AK release 8.
Screening O=C(C[C@H]1CC[C@H]2[C@@H](COC[C@@H](O)CN2C(=O)c2cccnc2)O1)NCc1ccccc1 returned GSIS activator 11, miR122 inh -2[16.7 µM] and Cneo AK release -2.
For COc1ccc2c3c([nH]c2c1)[C@@H](CO)N(C(=O)c1ccncc1)CC31CCN(C(=O)Nc2cccc(F)c2)CC1 the results were Env fusion inh 11[16.7 µM] and GSIS activator 2.
`CNC[C@H]1OCCCC[C@H](C)Oc2ccc(NS(=O)(=O)c3ccc(Cl)cc3)cc2C(=O)N([C@H](C)CO)C[C@@H]1C` gave Env fusion inh -7[16.7 µM], GSIS activator 12 and miR122 inh 7[16.7 µM].
Screening CCCN1C[C@@H](C)[C@@H](OC)CN(C)C(=O)c2cc(NC(=O)c3cccc(F)c3)ccc2OC[C@@H]1C returned GSIS activator 5, miR122 inh 0[16.7 µM] and Cneo AK release -1.
For CC(C)CC#Cc1ccc([C@@H]2[C@@H](CO)N3C(=O)CN(S(C)(=O)=O)C[C@H]23)cc1 the results were GSIS activator 15.
`CC(C)(C)NC(=O)C(c1ccc(-c2ccccc2)cc1)N(C[C@H]1CC[C@@H]([C@@H]2CC[C@H](CO)O2)O1)C(=O)c1ccc(-c2ccccc2)cc1` (stereo not given in full) gave Rtt109 HAT inh 11, miR122 inh -5, dFosB act -13 and Cneo AK release 0.
Screening C[C@@H]1CN([C@H](C)CO)C(=O)c2cccc(NC(=O)C3CC3)c2O[C@H]1CN(C)Cc1ccc(C(F)(F)F)cc1 returned Env fusion inh 6[16.7 µM], GSIS activator -7, miR122 inh 106*[16.7 µM] and Cneo AK release 11.
O=C(c1cc(COc2cccc3cnccc23)on1)N1CCCC(CCCO)C1 (stereo not given) was read as Env fusion inh 57*, Rtt109 HAT inh -1, GSIS activator -54, miR122 inh -21, dFosB act -18 and Cneo AK release -4.
COc1ccc(CCNC(=O)CCc2ccccc2)cc1OC was read as Env fusion inh -7, GSIS activator 60*, miR122 inh 1 and Cneo AK release 1.
`COc1cccc(S(=O)(=O)N[C@H]2C=C[C@@H](CC(=O)NC3Cc4ccccc4C3)O[C@H]2CO)c1` gave Env fusion inh 8[16.7 µM], GSIS activator 17, miR122 inh 0[16.7 µM] and Cneo AK release 48.

From PubChem BioAssay
